In publication PMC4235474 (Clinical Pharmacology : Advances and Applications, 2014):
“And” between values parts separate entries of the source, which are not always exact repeats. Equal entries are not always repeated. Where two headings read alike, the source gives them in different places. Marks after values point to notes of the source that are not given here.

How the values were obtained:
healthy subjects = assay: Safety and tolerability; assay type: in vivo, human; conditions: for deaths or serious AEs: during the study; for number of subjects reporting AEs: of 14 subjects; for tolerability: rivaroxaban 10 mg QD, apixaban 2.5 mg BID for 4 days
Method in brief: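 Randomized open-label two-period crossover in healthy volunteers housed in a clinical unit. Each took two oral factor Xa inhibitors for 4 days: one at 2.5 mg twice daily, the other at 10 mg once daily. Physical exam, vital signs, 12-lead ECG and blood/urine labs were done at screening, before each period and at discharge. AEs were monitored throughout, MedDRA-coded, and graded for severity, onset, drug relationship and outcome.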

[1] = Multiple-dose steady-state plasma pharmacokinetics; assay type: in vivo, healthy subjects (human); conditions: for Coefficient of variation (intersubject variability) for exposure parameters (AUC0–24, Cmax, Cmin): apixaban 2.5 mg BID
[2] = cited from earlier work
factor Xa = factor Xa (Bos taurus, UniProt P00743); assay: Steady-state plasma anti-factor Xa activity; assay type: in vivo, healthy subjects (human); conditions: for slope of concentration–AXA linear regression: AXA versus plasma concentration, P<0.0001 between drugs; for intercept in regression equation anti-FXa vs plasma concentration / slope in regression equation anti-FXa vs plasma concentration: Figure 4 regression equation; for AXA Tpeak median (min–max): time of peak anti-FXa activity, day 4 steady state; for AXA AUC(0–24) G mean (CV): 0 to 24 hours after morning dose, rivaroxaban 10 mg QD
Sequence of factor Xa (P00743 234-492 limits assumed): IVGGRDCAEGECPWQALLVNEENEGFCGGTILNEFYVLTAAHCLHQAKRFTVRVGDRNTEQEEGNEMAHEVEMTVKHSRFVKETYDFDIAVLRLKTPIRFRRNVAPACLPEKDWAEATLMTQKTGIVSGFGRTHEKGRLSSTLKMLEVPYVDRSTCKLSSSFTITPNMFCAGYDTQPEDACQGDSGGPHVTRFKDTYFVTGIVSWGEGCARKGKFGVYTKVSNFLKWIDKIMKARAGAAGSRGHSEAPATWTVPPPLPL
Sequence of factor Xa (P00743 41-180 partner limits assumed): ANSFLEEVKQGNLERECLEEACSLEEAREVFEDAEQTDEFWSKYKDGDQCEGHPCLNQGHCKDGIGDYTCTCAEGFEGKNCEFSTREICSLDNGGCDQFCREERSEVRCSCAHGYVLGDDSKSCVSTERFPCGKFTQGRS

[3] = cited from earlier work; for fluctuation in mean concentrations / mean terminal half-life: apixaban 2.5 mg BID, multiple ascending dose study
[4] = VTEp patients; cited from earlier work
prothrombin time = conditions: at a concentration of 1,000 ng/mL; cited from earlier work
[5] = day 4 steady state, rivaroxaban 10 mg QD
[6] = day 4 steady state, rivaroxaban 10 mg QD, apixaban 2.5 mg BID oral, N=14

COc1ccc(-n2nc(C(N)=O)c3c2C(=O)N(c2ccc(N4CCCCC4=O)cc2)CC3)cc1 [Apixaban, apixaban]
deaths or serious AEs (healthy subjects): No deaths or serious AEs | number of subjects reporting AEs (healthy subjects): eight | tolerability (healthy subjects): well-tolerated | T1/2 Mean (SD), terminal half-life ([1]; after last dose on day 4 (apixaban: evening dose; rivaroxaban: morning dose), N=14): 8.65 (2.19) ^* h | Coefficient of variation (intersubject variability) for exposure parameters (AUC0–24, Cmax, Cmin) [1, 5]: 20%–24% | Cmax G mean (%CV) [1, 6]: 80.5 (23) ng/mL | Tmax ([1]; human, plasma, oral): 2 h | AUC(0-t) ([1]; human, plasma, oral, 2.5 mg): 527 ng·h/mL | Protein binding [2]: ~ 87% | AXA AUC(0–12) G mean (CV) (factor Xa; 0 to 12 hours after morning dose, day 4, apixaban 2.5 mg BID, N=14): 7.42 (21) IU · h/mL | slope of concentration–AXA linear regression (factor Xa): 0.0134 IU/ng | intercept in regression equation anti-FXa vs plasma concentration (factor Xa): 0.02753 | slope in regression equation anti-FXa vs plasma concentration (factor Xa): 0.01342 | AXA T1/2 Mean (SD) (factor Xa; determined after evening dose on day 4, apixaban 2.5 mg BID): 8.9 h and 8.91 (2.46) ^‡ h | AXA Tpeak median (min–max) (factor Xa; N=14): 2.00 (1.00–3.00) h | AXA Tpeak median (min–max) (factor Xa; N=14, listed as apixaban): 2 h | time to steady state ([3]; BID dosing): 2 to 3 days | fluctuation in mean concentrations ([3]; Japanese subjects): ~ 4.2 | mean terminal half-life ([3]; Japanese subjects): 9.7 h | fluctuation in mean concentrations ([3]; Western subjects): ~ 3.0 | mean terminal half-life ([3]; Western subjects): 8.1 h | terminal half-life [3]: ~ 12 hours | time to maximal plasma concentrations after administration [3]: ~ 3 hours | accumulation ([3]; following BID dosing): < 2 fold | bioavailability ([3]; not significantly influenced by dose or meals): ~ 50%

O=C(NC[C@H]1CN(c2ccc(N3CCOCC3=O)cc2)C(=O)O1)c1ccc(Cl)s1 [Rivaroxaban, rivaroxaban]
Cmax/Cmin ratio [4]: ~ 7 | number of AEs reported (healthy subjects; after start of study medication, 14 subjects, all mild): Twelve | deaths or serious AEs (healthy subjects): No deaths or serious AEs | number of subjects reporting AEs (healthy subjects): seven | tolerability (healthy subjects): well-tolerated | AUC0–24 at steady state, rivaroxaban higher than apixaban ([1]; daily AUC): ~ 17% | Cmax, rivaroxaban relative to apixaban (higher) ([1]; day 4): ~ 2 fold | Cmin, rivaroxaban lower than apixaban ([1]; day 4): ~ 40% | Coefficient of variation (intersubject variability) for exposure parameters (AUC0–24, Cmax, Cmin) [1, 5]: 29%–46% | Cmin G mean (%CV) [1, 6]: 10.1 (39) ng/mL | Cmax/Cmin ratio, rivaroxaban relative to apixaban ([1]; geometric mean ratio, 90% CI: 2.82–4.61): 3.6 fold | Protein binding [2]: ~ 93% | effect in the prothrombin time assay (prothrombin time): greater effect than apixaban | AXA AUC(0–24) G mean (CV) (factor Xa; day 4, apixaban 2.5 mg BID, N=14): 17.8 (29) IU · h/mL | AXA AUC(0–24) G mean (CV) (factor Xa; day 4, apixaban 2.5 mg BID, N=14, listed as rivaroxaban): 17.8 IU · h/mL | slope of concentration–AXA linear regression (factor Xa): 0.0172 IU/ng | intercept in regression equation anti-FXa vs plasma concentration (factor Xa): −0.03215 | slope in regression equation anti-FXa vs plasma concentration (factor Xa): 0.01719 | AXA AUC(0–24), rivaroxaban higher than apixaban (factor Xa; geometric mean): ~ 34% | AXA AUC(0–24), rivaroxaban relative to apixaban (higher) (factor Xa; steady state): ~1.3 fold | Peak AXA, rivaroxaban relative to apixaban (higher) (factor Xa; steady state): ~ 2.5 fold | trough AXA, rivaroxaban lower than apixaban (factor Xa; steady state): ~ 30% | AXA Tpeak median (min–max) (factor Xa; N=14): 2.00 (1.00–3.00) h | AXA Tpeak median (min–max) (factor Xa; N=14, listed as rivaroxaban): 2 h | terminal half-life [3]: ~ 10 hours | time to maximal plasma concentrations after administration [3]: ~ 3 hours | bioavailability ([3]; depending on dose and administration with a meal): 66%–100% | accumulation ([3]; following QD administration): does not show appreciable accumulation | half-life ([3]; rivaroxaban 5 mg QD, healthy subjects): 8.4 h
